# The source made the active and inactive calls. The calls are words filed in the database; no cut-off is given here.
# What was measured:
# [1] = Drug metabolism in po dosed C57BL/6 mouse assessed as psilocin formation measured upto 24 hrs by LC-MS analysis; type: ADME, organism-based; details: in vivo, dose 1-10 mg/kg
# [2] = Drug metabolism in C57BL/6 mouse assessed as psilocin formation at 1 mg/kg, iv measured upto 24 hrs by LC-MS analysis; type: ADME, organism-based; details: in vivo
# [3] = Metabolic stability in human liver S9 fraction assessed as half life at 2.5 uM measured upto 120 mins in presence of NADPH by LC-MS analysis; type: ADME, subcellular; details: for t1/2: s9, 2 h, 2.5 µM
# Procedure, shortened: (§1)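 2.5 μM compound at 37 °C in 50 mM potassium phosphate pH 7.4 with 3 mM MgCl2, 1 mM EDTA and an NADPH regenerating system. […] Sampled at 0–120 min in 20-min steps, acetonitrile quench, LC-MS of parent. T1/2 from one-phase exponential decay fit.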
# [4] = Metabolic stability in human liver microsomes assessed as half life at 2.5 uM measured upto 120 mins in presence of NADPH by LC-MS analysis; type: ADME, Microsome; details: for t1/2: microsomes, 2 h, 2.5 µM; procedure, shortened: as §1
# [5] = Metabolic stability in human intestine S9 fraction assessed as half life at 2.5 uM measured upto 120 mins in presence of NADPH by LC-MS analysis; type: ADME, subcellular; details: s9, 2 h; procedure, shortened: as §1
# [6] = Metabolic stability in human intestine microsomes assessed as half life at 2.5 uM measured upto 120 mins in presence of NADPH by LC-MS analysis; type: ADME, Microsome; details: 2 h; procedure, shortened: as §1
# [7] = Metabolic stability in human serum assessed as half life at 2.5 uM measured upto 120 mins in presence of NADPH by LC-MS analysis; type: ADME, cell-free; details: 2 h; procedure, shortened: as §1
# [8] = Drug metabolism in human liver S9 fraction assessed as psilocin formation at 2.5 uM after 120 mins by LC-MS analysis; type: ADME, subcellular; details: s9, 2 h
# Procedure, shortened: (§2)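 2.5 μM compound in 50 mM potassium phosphate pH 7.4 with 3 mM MgCl2, 1 mM EDTA and an NADPH regenerating system. Incubated at 37 °C with human liver or intestinal S9 or microsomes (400 μg/mL protein) or 10% human AB serum. Acetonitrile quench, then LC-MS; psilocin concentration read at 120 min.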
# [9] = Drug metabolism in human liver microsomes assessed as psilocin formation at 2.5 uM after 120 mins by LC-MS analysis; type: ADME, Microsome; details: 2 h; procedure, shortened: as §2
# [10] = Drug metabolism in human intestine S9 fraction assessed as psilocin formation at 2.5 uM after 120 mins by LC-MS analysis; type: ADME, subcellular; details: s9, 2 h; procedure, shortened: as §2
# [11] = Drug metabolism in human intestine microsomes assessed as psilocin formation at 2.5 uM after 120 mins by LC-MS analysis; type: ADME, Microsome; details: 2 h; procedure, shortened: as §2
# [12] = Drug metabolism in human serum assessed as psilocin formation at 2.5 uM after 120 mins by LC-MS analysis; type: ADME, cell-free; details: 2 h; procedure, shortened: as §2
# [13] = Drug metabolism in C57BL/6 mouse assessed as psilocin formation at 10 mg/kg, po measured after 8 hrs by LC-MS analysis; type: ADME, organism-based; details: in vivo
# Mus musculus [14] = test: Psychedelic activity in mouse assessed as head-twitch response at 1 mg/kg, po measured after 15 to 30 mins; type: functional, organism-based; details: time 15-30 min
# Procedure, shortened: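 C57BL/6 mice, singly housed for 2 days, with 30-min predose chamber acclimation. Single oral 1 mg/kg dose from 100 mM DMSO stock diluted in 0.9% saline; vehicle 1% DMSO in saline. Video-recorded after dosing; head twitches scored blind per 15-min interval (reference time course) or for the 15–30 min window. n = 2–4; one-way ANOVA.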
# Mus musculus [15] = test: Anxiolytic activity in non-stressed mouse assessed as reduction in marble-burying behavior by measuring decrease in number of buried marbles at 10 mg/kg, po measured after 1 day; type: functional, organism-based
# Mus musculus [16] = test: Anxiolytic activity in non-stressed mouse assessed as reduction in marble-burying behavior by measuring decrease in number of buried marbles at 10 mg/kg, po measured upto 7 days; type: functional, organism-based; details: time <= 7.0 day
# [17] = Drug metabolism in C57BL/6 mouse assessed as psilocin formation at 10 mg/kg, po measured at 24 hrs by LC-MS analysis; type: ADME, organism-based; details: in vivo
Compound,Drug metabolism [1],Drug metabolism [2],half-life at 2.5 µM ([3]; liver S9 fraction),half-life at 2.5 µM ([4]; liver microsomes),t1/2 [5],t1/2 [6],t1/2 [7],Drug metabolism [8],Drug metabolism [9],Drug metabolism [10],Drug metabolism [11],Drug metabolism [12],Drug metabolism [13],Activity (Mus musculus [14]),Activity (Mus musculus [15]),Activity (Mus musculus [16]),t1/2 [3],t1/2 [4],Drug metabolism [17]
CN(C)CCc1c[nH]c2cccc(OC(=O)SCc3ccccc3)c12,Dose-Dependent Effect,Metabolite_Detected,5 min,6 min,50 min,71 min,14 min,1.233 µM,2.105 µM,0 µM,0.156 µM,0.385 µM,Metabolite_Notdetected,Active,Active,Active,,,
CCCC(=O)OCOc1cccc2[nH]cc(CCN(C)C)c12,Dose-Dependent Effect,,,,241 min,74 min,2 min,0.012 µM,0.073 µM,0.018 µM,0.043 µM,0 µM,Metabolite_Notdetected,inactive,,,4 min,3 min,
CN(C)CCc1c[nH]c2cccc(OC(=O)CC3CC3)c12,Dose-Dependent Effect,Metabolite_Detected,,,104 min,62 min,1 min,1.343 µM,1.89 µM,1.384 µM,0.927 µM,0.778 µM,Metabolite_Notdetected,Active,Active,,3 min,1 min,
CCCCC(=O)OCOc1cccc2[nH]cc(CCN(C)C)c12,Dose-Dependent Effect,Metabolite_Detected,,,39 min,112 min,3 min,0.07 µM,0.132 µM,0.055 µM,0.081 µM,0 µM,Metabolite_Notdetected,,,,5 min,4 min,
CN(C)CCc1c[nH]c2cccc(OC(=O)c3c(F)c(F)c(F)c(F)c3F)c12,Dose-Dependent Effect,,,,56 min,32 min,0.7 min,1.244 µM,2.554 µM,0.533 µM,0.786 µM,0.45 µM,Metabolite_Notdetected,Active,,,1 min,1 min,
CN(C)CCc1c[nH]c2cccc(OC(=O)OCc3ccccc3)c12,Dose-Dependent Effect,Metabolite_Detected,,,529 min,211 min,,0.084 µM,0.114 µM,0.044 µM,0.038 µM,0 µM,,,,,,113 min,Metabolite_Detected
COc1ccc(C(=O)Oc2cccc3[nH]cc(CCN(C)C)c23)cc1,Dose-Dependent Effect,Metabolite_Detected,,,132 min,315 min,1 min,1.95 µM,2.718 µM,0.114 µM,0.041 µM,1.097 µM,Metabolite_Notdetected,Active,Active,Active,21 min,17 min,
